Key:
Assay type in all cases: ADME
[1] = target: T1, UDP-glucuronosyltransferase 2B17 (Homo sapiens, UniProt O75795); assay: Drug metabolism assessed as recombinant human C-terminal His-tagged UGT2B17-mediated 17-epiestriol glucuronide metabolite formation after 15 to 60 mins by HPLC analysis in presence of UDPGA; settings: recombinant enzyme
T1 sequence (O75795 whole entry): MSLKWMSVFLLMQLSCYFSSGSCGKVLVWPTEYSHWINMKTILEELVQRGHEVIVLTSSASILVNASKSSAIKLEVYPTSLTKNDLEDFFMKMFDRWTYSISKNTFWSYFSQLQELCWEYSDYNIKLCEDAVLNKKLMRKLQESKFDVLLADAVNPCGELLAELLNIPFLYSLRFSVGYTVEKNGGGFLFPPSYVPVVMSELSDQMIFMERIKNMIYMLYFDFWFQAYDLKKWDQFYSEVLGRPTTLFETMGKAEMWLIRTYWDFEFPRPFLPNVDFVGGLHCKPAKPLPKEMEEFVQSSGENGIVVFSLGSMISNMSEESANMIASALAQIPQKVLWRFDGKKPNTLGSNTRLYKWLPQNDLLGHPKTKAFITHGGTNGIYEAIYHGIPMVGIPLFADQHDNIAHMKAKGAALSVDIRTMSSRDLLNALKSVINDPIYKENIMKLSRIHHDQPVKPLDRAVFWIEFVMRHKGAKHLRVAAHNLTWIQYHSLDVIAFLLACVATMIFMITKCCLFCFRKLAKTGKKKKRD

[2] = target: T1, UDP-glucuronosyltransferase 2B17; assay: Drug metabolism assessed as recombinant human C-terminal His-tagged UGT2B17-mediated 16-epiestriol-17-glucuronide formation at 5 mg after 5 hrs by NMR spectroscopic analysis in presence of UDPGA
[3] = Drug metabolism in human intestine microsomes assessed as 16-epiestriol-3-glucuronide formation after 15 to 60 mins by Michaelis-Menten equation analysis in presence of UDPGA
In short: (§1)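 Pooled human intestine microsomes (6 donors), 0.5 or 10 µg, with alamethicin at 5% of total protein. Incubated with 50 mM phosphate pH 7.4, 10 mM MgCl₂, 5 mM UDPGA and 10% DMSO for 15–60 min at 37°C. Each glucuronide regioisomer quantified by HPLC, in triplicate, with substrate consumption at or below 10%.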

[4] = target: T2, UDP-glucuronosyltransferase 1A3 (Homo sapiens, UniProt P35503); assay: Drug metabolism assessed as recombinant human C-terminal His-tagged UGT1A3-mediated estradiol-3-glucuronide formation at 200 uM after 15 to 60 mins by HPLC analysis in presence of UDPGA; settings: recombinant enzyme
T2 sequence (P35503 whole entry): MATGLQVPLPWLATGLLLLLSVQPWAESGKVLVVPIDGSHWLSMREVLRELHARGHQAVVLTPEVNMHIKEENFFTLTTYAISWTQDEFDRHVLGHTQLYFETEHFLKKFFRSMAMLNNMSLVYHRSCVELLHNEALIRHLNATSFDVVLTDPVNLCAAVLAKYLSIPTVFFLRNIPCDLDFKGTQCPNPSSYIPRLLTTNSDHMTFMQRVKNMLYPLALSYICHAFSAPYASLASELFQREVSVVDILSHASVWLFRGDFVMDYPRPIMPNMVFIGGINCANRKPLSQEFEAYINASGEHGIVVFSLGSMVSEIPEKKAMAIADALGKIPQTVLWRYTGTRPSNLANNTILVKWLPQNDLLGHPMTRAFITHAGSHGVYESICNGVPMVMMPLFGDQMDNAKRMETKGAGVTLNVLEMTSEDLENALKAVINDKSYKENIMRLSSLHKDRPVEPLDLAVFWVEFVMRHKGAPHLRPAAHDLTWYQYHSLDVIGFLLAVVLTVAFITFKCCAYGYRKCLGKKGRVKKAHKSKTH
In short: (§2)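 Screening at a single substrate concentration of 200 μM, in triplicate. The reaction used 5 or 50 µg of UGT-enriched insect cell membranes in 50 mM phosphate pH 7.4 with 10 mM MgCl₂ and 5 mM UDPGA, 10% final DMSO. Incubation was 15–60 min at 37°C. Perchloric acid stopped the reaction and supernatants were analysed by HPLC. Controls lacked UDPGA. Rates were normalized to relative UGT expression level.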

[5] = target: T3, UDP-glucuronosyltransferase 1A4 (Homo sapiens, UniProt P22310); assay: Drug metabolism assessed as recombinant human C-terminal His-tagged UGT1A4-mediated estradiol-17-glucuronide formation at 200 uM after 15 to 60 mins by HPLC analysis in presence of UDPGA; settings: recombinant enzyme; in short: as §2
T3 sequence (P22310 whole entry): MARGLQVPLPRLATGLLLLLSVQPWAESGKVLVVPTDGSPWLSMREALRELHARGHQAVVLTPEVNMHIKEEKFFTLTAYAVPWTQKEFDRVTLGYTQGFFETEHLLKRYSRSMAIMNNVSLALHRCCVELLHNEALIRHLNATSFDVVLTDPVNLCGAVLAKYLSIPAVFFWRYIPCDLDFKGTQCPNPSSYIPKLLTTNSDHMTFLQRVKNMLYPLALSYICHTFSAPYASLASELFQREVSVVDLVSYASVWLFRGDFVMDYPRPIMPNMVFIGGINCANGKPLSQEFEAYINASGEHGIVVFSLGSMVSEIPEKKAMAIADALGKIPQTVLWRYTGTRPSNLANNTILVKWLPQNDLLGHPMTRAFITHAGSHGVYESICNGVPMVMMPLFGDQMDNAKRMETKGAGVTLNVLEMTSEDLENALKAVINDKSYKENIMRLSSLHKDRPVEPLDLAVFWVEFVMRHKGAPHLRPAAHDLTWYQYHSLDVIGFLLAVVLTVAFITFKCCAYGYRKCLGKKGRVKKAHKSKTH

[6] = Drug metabolism in human intestine microsomes assessed as estriol-17-glucuronide formation after 15 to 60 mins by Michaelis-Menten equation analysis in presence of UDPGA; in short: as §1
[7] = target: T4, UDP-glucuronosyltransferase 1A1 (Homo sapiens, UniProt P22309); assay: Drug metabolism assessed as recombinant human C-terminal His-tagged UGT1A1-mediated estriol-3-glucuronide formation at 200 uM after 15 to 60 mins by HPLC analysis in presence of UDPGA; settings: recombinant enzyme; in short: as §2
T4 sequence (P22309 whole entry): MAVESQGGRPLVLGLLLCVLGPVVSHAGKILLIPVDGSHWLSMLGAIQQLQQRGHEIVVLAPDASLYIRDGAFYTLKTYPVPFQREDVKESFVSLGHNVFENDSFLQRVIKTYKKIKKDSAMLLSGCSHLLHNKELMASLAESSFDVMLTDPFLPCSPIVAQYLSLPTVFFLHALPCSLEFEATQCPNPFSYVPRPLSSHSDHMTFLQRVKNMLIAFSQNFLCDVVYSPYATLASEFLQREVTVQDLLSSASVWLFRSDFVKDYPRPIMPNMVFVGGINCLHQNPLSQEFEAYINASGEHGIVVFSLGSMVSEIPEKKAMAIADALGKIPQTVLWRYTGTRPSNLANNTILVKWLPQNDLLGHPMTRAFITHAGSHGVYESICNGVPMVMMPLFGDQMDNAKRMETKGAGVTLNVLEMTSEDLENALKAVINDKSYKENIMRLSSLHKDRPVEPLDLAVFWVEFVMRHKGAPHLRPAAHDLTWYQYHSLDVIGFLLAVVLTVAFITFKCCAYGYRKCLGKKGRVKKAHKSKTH

In the case of C[C@]12CC[C@@H]3c4ccc(O)cc4CC[C@H]3[C@@H]1C[C@@H](O)[C@H]2O, the Drug metabolism [1] is reported as “metabolite_not_detected”.
For C[C@]12CC[C@@H]3c4ccc(O)cc4CC[C@H]3[C@@H]1C[C@H](O)[C@@H]2O [EPIESTRIOL], the Drug metabolism [2] was “metabolite_detected”, the Km [3] was 50 µM and the Vmax [3] was 4111 pmol/min/mg.
In the case of C[C@]12CC[C@@H]3c4ccc(O)cc4CC[C@H]3[C@@H]1CC[C@@H]2O [ESTRADIOL], the Drug metabolism [4] is reported as “metabolite_detected” and the Drug metabolism [5] is reported as “metabolite_detected”.
With C[C@]12CC[C@@H]3c4ccc(O)cc4CC[C@H]3[C@@H]1C[C@@H](O)[C@@H]2O [ESTRIOL] the Km [6] was 1120 µM, the Vmax [6] was 2095 pmol/min/mg and the Drug metabolism [7] was “metabolite_detected”.

From ChEMBL document CHEMBL3525985, “Regiospecificity and stereospecificity of human UDP-glucuronosyltransferases in the glucuronidation of estriol, 16-epiestriol, 17-epiestriol, and 13-epiestradiol” (Drug Metab Dispos, 2013)
